Laboratory results published in ChEMBL document CHEMBL5724801, “EUbOPEN Chemogenomics Library - Multiplex” (2024).
Values joined by “and” are separate entries in the source; they are usually repeats but may differ in a detail not shown here. Equal entries are not always repeated.

Test system: U2OS
Test: Multiplex assay against U2OS
Type: toxicity, cell-based
Conditions: human
Procedure, shortened: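 Cells stained live at seeding with Hoechst33342, BioTracker Green Microtubule Cytoskeleton Dye, MitoTracker Red and Annexin V Alexa Fluor 680 were imaged on a CQ1 microscope at 37°C and 5% CO2 after compound addition. Their classification by CellPathfinder machine-learning gating ran from Hoechst high-intensity objects versus normal cells, to healthy, pyknosed or fragmented nuclei among normal cells, to mitotic or apoptotic among pyknosed cells. Tubulin, mitochondrial-mass and membrane-permeability phenotypes are per cents of healthy-nucleus cells.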

[1] = 12 h, 1 µM, compound concentration 1 uM
[2] = 12 h, 10 µM, compound concentration 10 uM
[3] = 24 h, 1 µM, compound concentration 1 uM
[4] = 24 h, 10 µM, compound concentration 10 uM
[5] = 48 h, 1 µM, compound concentration 1 uM
[6] = 48 h, 10 µM, compound concentration 10 uM

COCCNc1cc(NC(=O)N2CCCc3cc(CN4CCN(C)CC4=O)c(C=O)nc32)ncc1C#N [FGF401]
Population Apoptotic (%) [1]: 50% and 42.86% | Population Fragmented Nuclei (%) [1]: 2.96% and 1.3% | Population Healthy Nuclei (%) [1]: 87.87% and 85.06% | Population Hoechst High Intensity Objects (%) [1]: 0% | Population Membrane Permeable-Phenotype (%) [1]: 2.15% and 0% | Population Mitochondria Different-Phenotype (%) [1]: 0% and 2.29% | Population Mitotic Cells (%) [1]: 50% and 57.14% | Population Normal (%) [1]: 100% | Population Pyknosed Nuclei (%) [1]: 9.16% and 13.64% | Population Tubulin-Different-Phenotype (%) [1]: 2.15% and 0.76% | Total Cell Count [1]: 371 and 154 | Population Apoptotic (%) [2]: 37.5% and 26.32% | Population Fragmented Nuclei (%) [2]: 0.72% and 5.88% | Population Healthy Nuclei (%) [2]: 91.65% and 82.94% | Population Hoechst High Intensity Objects (%) [2]: 0.24% and 0% | Population Membrane Permeable-Phenotype (%) [2]: 1.3% and 4.26% | Population Mitochondria Different-Phenotype (%) [2]: 0% and 3.55% | Population Mitotic Cells (%) [2]: 62.5% and 73.68% | Population Normal (%) [2]: 99.76% and 100% | Population Pyknosed Nuclei (%) [2]: 7.64% and 11.18% | Population Tubulin-Different-Phenotype (%) [2]: 0.52% and 0% | Total Cell Count [2]: 420 and 170 | Population Apoptotic (%) [3]: 48.94% and 42.31% | Population Fragmented Nuclei (%) [3]: 1.93% and 2.97% | Population Healthy Nuclei (%) [3]: 88.97% and 84.16% | Population Hoechst High Intensity Objects (%) [3]: 0.19% and 0% | Population Membrane Permeable-Phenotype (%) [3]: 0.87% and 1.18% | Population Mitochondria Different-Phenotype (%) [3]: 0.87% and 4.71% | Population Mitotic Cells (%) [3]: 51.06% and 57.69% | Population Normal (%) [3]: 99.81% and 100% | Population Pyknosed Nuclei (%) [3]: 9.09% and 12.87% | Population Tubulin-Different-Phenotype (%) [3]: 0.87% and 0% | Total Cell Count [3]: 518 and 202 | Population Apoptotic (%) [4]: 43.18% and 34.29% | Population Fragmented Nuclei (%) [4]: 1.85% and 3.54% | Population Healthy Nuclei (%) [4]: 90.04% and 80.97% | Population Hoechst High Intensity Objects (%) [4]: 0% | Population Membrane Permeable-Phenotype (%) [4]: 1.23% and 2.19% | Population Mitochondria Different-Phenotype (%) [4]: 0% and 3.28% | Population Mitotic Cells (%) [4]: 56.82% and 65.71% | Population Normal (%) [4]: 100% | Population Pyknosed Nuclei (%) [4]: 8.12% and 15.49% | Population Tubulin-Different-Phenotype (%) [4]: 0.61% and 1.09% | Total Cell Count [4]: 542 and 226 | Population Apoptotic (%) [5]: 45.12% and 50% | Population Fragmented Nuclei (%) [5]: 4.25% and 1.54% | Population Healthy Nuclei (%) [5]: 87.05% and 87.38% | Population Hoechst High Intensity Objects (%) [5]: 0% | Population Membrane Permeable-Phenotype (%) [5]: 0.73% and 3.17% | Population Mitochondria Different-Phenotype (%) [5]: 0.49% and 4.23% | Population Mitotic Cells (%) [5]: 54.88% and 50% | Population Normal (%) [5]: 100% | Population Pyknosed Nuclei (%) [5]: 8.7% and 11.08% | Population Tubulin-Different-Phenotype (%) [5]: 0.73% and 0.7% | Total Cell Count [5]: 942 and 325 | Population Apoptotic (%) [6]: 39.42% and 53.49% | Population Fragmented Nuclei (%) [6]: 2% and 2.76% | Population Healthy Nuclei (%) [6]: 87.6% and 86.43% | Population Hoechst High Intensity Objects (%) [6]: 0% and 0.25% | Population Membrane Permeable-Phenotype (%) [6]: 1.14% and 2.62% | Population Mitochondria Different-Phenotype (%) [6]: 0.11% and 1.45% | Population Mitotic Cells (%) [6]: 60.58% and 46.51% | Population Normal (%) [6]: 100% and 99.75% | Population Pyknosed Nuclei (%) [6]: 10.4% and 10.8% | Population Tubulin-Different-Phenotype (%) [6]: 0.91% and 1.16% | Total Cell Count [6]: 1000 and 399
